Laboratory results as given in paper PMC8602434 (Drugs in R&D, 2021).

Assay: Healthy volunteers, multiple-dose arm, sc once daily for 7 days
Format: in vivo
Settings: human
Method in brief: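 Double-blind, placebo-controlled abdominal sc dosing once daily for 7 days: 1.0 or 3.0 mg, cohorts of 10 (8 active, 2 placebo). Serial blood on Day 1 (predose to 24 h), peak/trough on Days 2–6, Day 7 (predose to 16 h), then to 48 h after last dose. Validated bioanalytical method. Noncompartmental: Day 7 values as steady state, AUCτ, accumulation ratio. AEs recorded.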

[1] = 1.0 mg sc once daily, Day 7, geometric mean, n=5
[2] = 1.0 mg sc once daily, Day 7, median, n=5
[3] = 1.0 mg sc once daily, Day 7, median, n=8
[4] = 3.0 mg sc once daily, Day 1, geometric mean, n=7
[5] = 3.0 mg sc once daily, Day 1, geometric mean, n=8
[6] = 3.0 mg sc once daily, Day 1, median, n=7
[7] = 3.0 mg sc once daily, Day 1, median, n=8
[8] = 3.0 mg sc once daily, Day 7, geometric mean, n=8
[9] = 3.0 mg sc once daily, Day 7, mean (SD), n=8
[10] = 3.0 mg sc once daily, Day 7, median, n=6
[11] = 3.0 mg sc once daily, Day 7, median, n=8

- t½ (1.0 mg sc once daily, Day 1, geometric mean, n=6): 4.1 h
- CL/F (1.0 mg sc once daily, Day 1, median, n=6): 20.2 L/h
- AI (accumulation index) [1]: 1.1
- t½ [1]: 6.7 h
- AUCτ (1.0 mg sc once daily, Day 7, geometric mean, n=8): 51.2 ng·h/mL
- AI (accumulation index) (1.0 mg sc once daily, Day 7, mean (SD), n=5): 1.1 (0.1)
- AUCτ (1.0 mg sc once daily, Day 7, mean (SD), n=8): 52.9 (15.0) ng·h/mL
- AI (accumulation index) [2]: 1.1
- AUC∞ [2]: 51.8 ng·h/mL
- Vd/Fss [2]: 174 L
- AUCτ [3]: 48.3 ng·h/mL
- tmax [3]: 0.5 h
- AUC∞ [4]: 169.0 ng·h/mL
- AUC∞/dose [4]: 56.5 ng·h/mL/mg
- Cmax [5]: 53.7 ng/mL
- Cmax/dose [5]: 17.9 ng/mL/mg
- AUC∞/dose (3.0 mg sc once daily, Day 1, mean (SD), n=7): 57.2 (10.2) ng·h/mL/mg
- Cmax/dose (3.0 mg sc once daily, Day 1, mean (SD), n=8): 18.1 (3.2) ng/mL/mg
- AUC∞ [6]: 159.0 ng·h/mL
- AUC∞/dose [6]: 53.0 ng·h/mL/mg
- CL/F [6]: 18.9 L/h
- t½ [6]: 9.6 h
- AUC0–t [7]: 145.0 ng·h/mL
- Cmax [7]: 50.0 ng/mL
- AI (accumulation index) (3.0 mg sc once daily, Day 7, geometric mean, n=6): 1.4
- AUCτ [8]: 174.0 ng·h/mL
- AUCτ/dose [8]: 58.1 ng·h/mL/mg
- Cmax/dose [8]: 19.1 ng/mL/mg
- AI (accumulation index) (3.0 mg sc once daily, Day 7, mean (SD), n=6): 1.4 (0.2)
- AUCτ [9]: 177.0 (36.0) ng·h/mL
- AUCτ/dose [9]: 59.1 (12.0) ng·h/mL/mg
- Cmax/dose [9]: 19.5 (4.52) ng/mL/mg
- AI (accumulation index) [10]: 1.3
- AUC∞ [10]: 200.0 ng·h/mL
- AUCτ [11]: 171.0 ng·h/mL
- AUCτ/dose [11]: 57.1 ng·h/mL/mg
- Dose linearity for AUC∞ and Cmax (multiple-dose arm): inconclusive
- Intact drug excreted in the urine (multiple-dose arm): ≤ 1%
- Time after dosing at which Cmax was generally reached (tmax) (multiple-dose arm): 0.25 to 0.75 h
SMILES: CCCC[C@H](NC(C)=O)C(=O)N[C@H]1CCC(=O)NC[C@@H](C(=O)N[C@@H](Cc2c[nH]c3ccccc23)C(N)=O)NC(=O)[C@H](CCCNC(=N)N)NC(=O)[C@@H](Cc2ccccc2)NC(=O)[C@H](Cc2c[nH]cn2)NC1=O [PL8177]
- AEs leading to study discontinuation, serious AEs, or severe AEs (multiple-dose arm): no reports
- Most commonly reported AEs (multiple-dose arm): injection-site pain, erythema, and induration
